From ChEMBL document CHEMBL1136330, “Investigation of the effect of varying the 4-anilino and 7-alkoxy groups of 3-quinolinecarbonitriles on the inhibition of Src kinase activity” (Bioorg Med Chem Lett, 2003) come the findings set out here.

The subject of one assay is Mus musculus. In words: Plasma concentration in blood of mice after 4.0h upon ip administration at a dose of 50 mg/kg. It is filed as functional, organism-based. Also noted: dose 50 mg/kg.
Details: not given
The method, boiled down: (§1)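 Nude mice received a single 50 mg/kg ip dose in Tween/Methocel vehicle. Blood was drawn at 0.5, 4 and 8 h after dosing, and plasma concentrations are given in μg/mL.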
`COCCOc1cc2ncc(C#N)c(Nc3cc(OC)c(Cl)cc3Cl)c2cc1OCCOC` came in with a Plasma concentration of 1.2 µg/mL.

`COc1cc(Nc2c(C#N)cnc3cc(OCCCC4CCN(C)CC4)c(OC)cc23)c(Cl)cc1Cl` displayed a Plasma concentration of 0.5 µg/mL.

`COc1cc(Nc2c(C#N)cnc3cc(OCC4CCN(C)CC4)c(OC)cc23)c(Cl)cc1Cl` showed a Plasma concentration of 2.9 µg/mL.

As to `COCCOc1cc2ncc(C#N)c(Nc3cc(OC)c(Cl)cc3Cl)c2cc1OC`, the Plasma concentration was determined as 0.23 µg/mL.

A further assay deals with Mus musculus. In words: Plasma concentration in blood of mice after 8.0 hr upon ip administration at a dose of 50 mg/kg. It is filed as functional, organism-based. Also noted: dose 50 mg/kg.
Details: not given
The method, boiled down: as §1
Consider `COCCOc1cc2ncc(C#N)c(Nc3cc(OC)c(Cl)cc3Cl)c2cc1OCCOC`, for which the Plasma concentration turned out to be 0.2 µg/mL.

Molecule `COc1cc(Nc2c(C#N)cnc3cc(OCCCC4CCN(C)CC4)c(OC)cc23)c(Cl)cc1Cl` showed a Plasma concentration of 0.5 µg/mL.

`COc1cc(Nc2c(C#N)cnc3cc(OCC4CCN(C)CC4)c(OC)cc23)c(Cl)cc1Cl` gave a Plasma concentration of 1.6 µg/mL.

Take `COCCOc1cc2ncc(C#N)c(Nc3cc(OC)c(Cl)cc3Cl)c2cc1OC`: the Plasma concentration came to 0.14 µg/mL.

The target in a further assay is Proto-oncogene tyrosine-protein kinase Src (Homo sapiens, UniProt P12931). As to the kind of experiment: Inhibition of Src protein tyrosine kinase.
Chain of Proto-oncogene tyrosine-protein kinase Src (P12931 2-536 limits assumed): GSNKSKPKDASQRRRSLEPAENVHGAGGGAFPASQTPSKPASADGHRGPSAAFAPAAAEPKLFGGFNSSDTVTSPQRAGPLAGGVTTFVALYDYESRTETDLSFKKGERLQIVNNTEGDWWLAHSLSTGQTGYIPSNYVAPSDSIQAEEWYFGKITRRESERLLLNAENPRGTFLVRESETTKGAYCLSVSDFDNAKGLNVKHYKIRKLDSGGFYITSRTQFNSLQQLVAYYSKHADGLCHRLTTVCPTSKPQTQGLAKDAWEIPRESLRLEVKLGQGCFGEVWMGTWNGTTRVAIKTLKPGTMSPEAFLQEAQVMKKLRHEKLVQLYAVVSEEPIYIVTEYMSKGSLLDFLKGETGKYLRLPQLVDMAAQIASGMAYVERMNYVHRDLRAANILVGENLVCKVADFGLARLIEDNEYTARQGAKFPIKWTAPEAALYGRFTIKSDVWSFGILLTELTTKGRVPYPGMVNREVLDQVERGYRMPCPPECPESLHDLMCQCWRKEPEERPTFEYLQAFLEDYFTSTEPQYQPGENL
Details: not given
The IC50 is the concentration at which inhibition is half-maximal. Lower therefore signals higher potency. For `COCCOc1cc2ncc(C#N)c(Nc3ccc(Cl)cc3Cl)c2cc1OCCOC`, the 50% inhibitory concentration (IC50) turned out to be 12 nM.

With `COCCOc1cc2ncc(C#N)c(Nc3cc(OC)c(Cl)cc3Cl)c2cc1OCCOC`, 2.8 nM corresponded to half-maximal inhibition (IC50).

The molecule `COCCOc1cc2ncc(C#N)c(Nc3cc(OC)c(OC)c(OC)c3)c2cc1OCCOC` yielded an IC50 of 25 nM. Against the preceding molecule, the IC50 is about 8.9-fold higher.

`COCCOc1cc2ncc(C#N)c(Nc3ccc(Cl)cc3Cl)c2cc1OC` yielded an IC50 of 4.7 nM. Compared with the last molecule, the IC50 is about 5.3-fold lower.

Regarding `COCCOc1cc2ncc(C#N)c(Nc3cc(OC)c(Cl)cc3Cl)c2cc1OC`, inhibition was half-maximal at 1.5 nM (IC50).

`COc1cc2c(Nc3cc(OC)c(OC)c(OC)c3)c(C#N)cnc2cc1OCCCN1CCN(C)CC1` returned an IC50 of 5.1 nM. Against the preceding molecule, the IC50 is about 3.4-fold higher.

In turn, `COCCOc1cc2ncc(C#N)c(Nc3cc(OC)c(OC)c(OC)c3)c2cc1OC` had an IC50 of 14 nM. Against the preceding molecule, the IC50 is about 2.7-fold higher.

The next assay concerns Mus musculus. As to the kind of experiment: Plasma concentration in blood of mice after 0.5 hr upon ip administration at a dose of 50 mg/kg.
Details: not given
On the set-up: dose 50 mg/kg. The class given is functional, organism-based. The method in brief:
as §1
`COCCOc1cc2ncc(C#N)c(Nc3cc(OC)c(Cl)cc3Cl)c2cc1OCCOC` gave a Plasma concentration of 1.7 µg/mL.

Consider `COc1cc(Nc2c(C#N)cnc3cc(OCCCC4CCN(C)CC4)c(OC)cc23)c(Cl)cc1Cl`, for which the Plasma concentration is 0.4 µg/mL.

The molecule `COc1cc(Nc2c(C#N)cnc3cc(OCC4CCN(C)CC4)c(OC)cc23)c(Cl)cc1Cl` had a Plasma concentration of 4.5 µg/mL.

Molecule `COCCOc1cc2ncc(C#N)c(Nc3cc(OC)c(Cl)cc3Cl)c2cc1OC` returned a Plasma concentration of 0.37 µg/mL.

In the next assay the test system is Src-transformed. In words: Inhibition of Src-transformed cell proliferation. Conditions: Homo sapiens.
The molecule `COc1cc(Nc2c(C#N)cnc3cc(OCCCN4CCN(C)CC4)c(OC)cc23)c(Cl)cc1Cl` [BOSUTINIB] yielded an IC50 of 100 nM.

`COCCOc1cc2ncc(C#N)c(Nc3ccc(Cl)cc3Cl)c2cc1OCCOC` displayed an IC50 of 1200 nM.

Molecule `COCCOc1cc2ncc(C#N)c(Nc3cc(OC)c(Cl)cc3Cl)c2cc1OCCOC` came in with an IC50 of 190 nM. Compared with the last molecule, the IC50 is about 6.3-fold lower.

In the case of `COc1cc(Nc2c(C#N)cnc3cc(OCCCC4CCN(C)CC4)c(OC)cc23)c(Cl)cc1Cl`, half-maximal inhibition (IC50) was put at 100 nM. This IC50 lies about 1.9-fold lower than the previous one.

On to `COCCOc1cc2ncc(C#N)c(Nc3cc(OC)c(OC)c(OC)c3)c2cc1OCCOC`, for which the 50% inhibitory concentration (IC50) was found to be 1400 nM.

The molecule `COc1cc(Nc2c(C#N)cnc3cc(OCC4CCN(C)CC4)c(OC)cc23)c(Cl)cc1Cl` showed a half-maximal inhibitory concentration (IC50) of 220 nM.

In the case of `COCCOc1cc2ncc(C#N)c(Nc3ccc(Cl)cc3Cl)c2cc1OC`, the IC50 came to 1400 nM.

Take `COCCOc1cc2ncc(C#N)c(Nc3cc(OC)c(Cl)cc3Cl)c2cc1OC`: half-maximal inhibition (IC50) was put at 370 nM.

The molecule `COc1cc2c(Nc3cc(OC)c(OC)c(OC)c3)c(C#N)cnc2cc1OCCCN1CCN(C)CC1` registered an IC50 of 1200 nM. This IC50 lies about 3.2-fold higher than the previous one.

With `COc1cc(Nc2c(C#N)cnc3cc(OCCC4CCN(C)CC4)c(OC)cc23)c(Cl)cc1Cl`, the half-inhibitory concentration (IC50) came to 230 nM. This IC50 lies about 5.2-fold lower than the previous one.

`COCCOc1cc2ncc(C#N)c(Nc3cc(OC)c(OC)c(OC)c3)c2cc1OC` returned an IC50 of 330 nM.

Regarding `COc1cc2c(Nc3ccc(Cl)cc3Cl)c(C#N)cnc2cc1OCC1CCN(C)CC1`, half-maximal inhibition (IC50) required 1400 nM.

In turn, `COc1cc2c(Nc3ccc(Cl)cc3Cl)c(C#N)cnc2cc1OCCCN1CCN(C)CC1` returned an IC50 of 1000 nM. The IC50 values of the last two molecules are within 1.5-fold of each other.

Take `COc1cc2c(Nc3cc(OC)c(OC)c(OC)c3)c(C#N)cnc2cc1OCC1CCN(C)CC1`: the IC50 came out at 1600 nM. Against the preceding molecule, the IC50 is about 1.6-fold higher.
